# Laboratory results: the array DNA melting data of Ke et al. (doi:10.1101/2024.01.08.574731)
# How the values were obtained:
# [1] = melting temperature; fluorescence melt of hairpins on a sequencing array, two-state fit, raised by 9.35 °C to match UV melts; conditions: sodium 0.088 M
# Summary of the method: (§1)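 With Cy3 and quencher oligos annealed, library hairpins on a sequenced MiSeq flow cell were imaged for Cy3 fluorescence in 50 mM Na-HEPES pH 8.0, 25 mM NaCl, in 2.5 °C steps up to 60 °C. Melting temperature and folding enthalpy were derived from bootstrapped two-state fits of signals normalised to pre-quench Cy3 and to control constructs. Four replicates were combined by inverse variance, with fitted temperatures raised by 9.35 °C to match UV melts.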
# [2] = folding enthalpy; higher = less favourable; fluorescence melt of hairpins on a sequencing array, two-state fit; conditions: sodium 0.088 M
# Summary of the method: as §1
Sequence,Tm [1] [°C],folding enthalpy [2] [kcal/mol]
GTACTCGAAAGAGGTTAC ((((((....)))..))),26.6,-8.46
GCAGTGCGAAAGCAAAGC ((..(((....)))..)),51.3,-13.3
GTGTGCGGAAACGCGCAC (((.(((....))).))),67.7,-27.7
GATATGCGAAAGCAGATC (((.(((....))).))),53.3,-30.3
GCATCCGAAAGGAAGTGC ((((((....)))..))),41.3,-24.3
GATCATTAAGATGATC ((((((....)))))),46.4,-34.8
GTTGACGAAAGTCAAAAC ((((((....)))..))),38.4,-11.5
GCGACTGGTCGC ((((....)))),60.3,-38.1
GCCAAGCGAAAGCGTTGC ((.(.((....)).).)),40.1,-11.6
GCGAAACCTCGC ((((....)))),49.5,-19.9
GCCCCGCGAAAGCGCTGC ((..(((....)))..)),31.6,-9.38
GATACTGGAAACAGTATC (((((((....))))))),54.6,-40.4
GGGCCCGAAAGGGGACCC ((((((....)))..))),65.1,-14.4
GGTGAAGGAAACTTCACC (((((((....))))))),63,-42.6
GCTATGCGAAAGCCTTGC ((.(.((....)).).)),30,-12.7
GCATTACGAAAGTAGTGC (((.(((....))).))),52.4,-31.7
GCTACTGGAAACAGTAGC (((((((....))))))),64,-44.5
GATCTCGGAAACGGGATC ((((.((....)).)))),51.3,-35
GCTGGTGGAAACGCCAGC (((((.(....).))))),61.8,-52.9

Sequence,Tm [1] [°C],folding enthalpy [2] [kcal/mol]
GGGCGTTCGAAAGAACCC (((..(((....)))))),50.3,-19.9
GATATTACGAAAGTAATC (((..(((....)))))),34.7,-11.6
GATGCCGAAAGGCGAATC ((((((....)))..))),36.9,-9.65
GTTCTCCGAAAGGACAAC (((.(((....))).))),30,-15.6
GTCTACGAAAGTAAGAC ((((((....))).))),46.5,-24.2
GGGAGAGCGAAAGCTCCC (((..(((....)))))),53.7,-15.8
GTCGAAGAAATTCGAC ((((((....)))))),56.2,-35.6
GCTCTCCGAAAGGAAAGC (((.(((....))).))),46.5,-28.4
GTTGAACCGAAAGGTAAC (((..(((....)))))),31.1,-12.9
GCTGACGGAAACGTCAAC (.(((((....))))).),43.2,-14.3
GCCCCTCCGAAAGGAGGC (((..(((....)))))),39.8,-5.85
GTTTTACGAAAGTAGAAC (((.(((....))).))),41.2,-29.2
GATCTTGGGCAAGATC ((((((....)))))),46.7,-37.4
GAGCTCGGAAACGAACTC (((.(((....))).))),44.9,-28.6
GGAGCACGAAAGTGTTCC (((.(((....))).))),58.8,-39.8
GGGCAACGAAAGTTCCC (((.(((....)))))),47.4,-22.1
GATCACGAGGTGATC ((((((...)))))),57.8,-33.7
GTGATGCGAAAGCACCAC (((.(((....))).))),54.2,-29.2
GGTTACCCGAAAGGGACC (((..(((....)))))),35.2,-12.9
